Source: PubChem BioAssay
Results filed as inconclusive are left out.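 Rule for the calls, unless noted: active = inhibition over a set limit, the all-compound mean plus 3 SD, in both replicate runs; inconclusive = over that limit in just one replicate run; inactive = at or under that limit in both runs.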

Tests used:
[1] = S. cerevisiae growth inhibition in permissive medium (OD615), pilot counter-assay for S. cerevisiae lifespan shortening project, permissive growth control (AID 705;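 active = growth inhibition above 25% in both replicates, a cutoff set 3 SD above the mean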); settings: OD615, 24 h, at 10 µM, hits give high values
Method in brief: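 System: Engineered DeaD yeast | Buffer or medium: SC raffinose/galactose permissive medium | Incubation: Cells pre-grown 4 h, then 24 h compound exposure, 30 °C humidified | Measured by: Absorbance (optical density) at 615 nm | Read-out: Reduction in yeast growth (OD615)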

[2] = S. cerevisiae growth inhibition in restrictive medium, OD615, pilot screen, restrictive growth control, yeast lifespan reduction project (AID 706;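 active = growth inhibition above a set limit, 3 SD over mean compound inhibition, in both replicates, cut at about 43% in these data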;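 note: modified DeaD lifespan yeast strain shifted to restrictive glucose medium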); settings: OD615, 48 h, at 10 µM, hits give high values
Method in brief: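 Material: modified S. cerevisiae; Medium: glucose-based CSMM-D restrictive medium; Compound dosing: one concentration, 10 µM final, 0.25% DMSO; Incubation: 48 h compound exposure at 30 °C; Measured by: OD615.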

[3] = doxorubicin toxicity protection in MRP-1 cells – H69AR cells, CellTiter-Glo, duplicate, MRP-1 activator project, pilot screen (AID 807;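 active = viability increase at or above a cutoff of the median across tested compounds plus 3 SD, cut at about 8.5% in these data, passing the limit was not always enough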;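 note: compound pretreatment 18-22 h then 72 h combined with doxorubicin; 0% = doxorubicin alone and 100% = vehicle without doxorubicin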); settings: H69AR viability with doxorubicin, CellTiter-Glo luminescence; at 10 µM; hits give high values
[4] = viability of HCT116 without oncogenic beta-catenin – human colon tumor cells, pilot screen (AID 823;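 active = cell viability at or below a set limit in both duplicate runs, the limit being the all-compound median minus 4 SD, cut at about 23% in these data, passing the limit was not always enough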;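 note: 0% = wells killed by 20 µM Hyamine and 100% = untreated DMSO cell wells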); settings: HCT116 beta-catenin knockout viability, CellTiter-Glo, 60 h; at 10 µM; hits give low values
[5] = viability of PTEN-null HCT116 cells – cell-based, HCT116 clonal line, CellTiter-Glo, pilot screen (AID 824;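 active = viability at or below 27.92% in each of two runs, the all-compound median minus 4 SD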;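 note: 0% = 20 µM Hyamine control and 100% = vehicle cell control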); settings: HCT116 PTEN-deleted viability, 60 h, at 10 µM, hits give low values
[6] = RAM pathway blockade in budding yeast – dse1pr::URA3 reporter, 5-FOA selection, pilot screen (AID 869);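 note: 0% = DMSO wells with no growth and 100% = 10 µM 1-NA-PP1 with full growth; RAM network block rescues cells from 5-FOA so hits raise OD615 growth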; settings: S. cerevisiae dse1pr::URA3 5-FOA growth, OD615, 2 d; at 10 µM; hits give high values; strain carries analog-sensitive mutant Cbk1 kinase
[7] = RAM signaling pathway blockade in yeast – S. cerevisiae, Pdr1DBD-CYC8 efflux-inhibited sensitized strain, primary screen (AID 1298;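 active = RAM network inhibition above 8.4% in each of two replicates, 3 SD over the compound average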;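 note: 0% = DMSO untreated cells without growth and 100% = 10 µM 1-NA-PP1 full growth; higher means more yeast growth rescued from 5-FOA killing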); settings: S. cerevisiae cbk1-as DSE1-URA3 strain, 5-FOA growth OD615, 2 d; at 50 µM; hits give high values

COc1cc(Br)c(CC(=O)O)cc1OC
inactive: growth inhibition [1] -24.6% | growth inhibition [2] -13.7% | viability increase [3] -0.03% | viability [4] 98.2% | viability [5] 97.1% | inhibition [6] 2.38% | RAM network inhibition [7] 3.76%

Cc1ccccc1NC(=O)CSc1[nH]c(=O)cc(C)c1C#N
inactive: growth inhibition [1] -1.3% | growth inhibition [2] 11.7% | viability increase [3] -0.42% | viability [4] 108% | viability [5] 101% | inhibition [6] 2.41% | RAM network inhibition [7] 1.7%

O=C(CCn1c(=O)oc2ccccc21)N1CCN(c2ccc(F)cc2)CC1
inactive: growth inhibition [1] 2.05% | growth inhibition [2] -4.67% | viability increase [3] -0.8% | viability [4] 107% | viability [5] 102% | inhibition [6] 1.09% | RAM network inhibition [7] 3.71%

O=C(NCc1ccccn1)c1cc2ccccn2n1
inactive: growth inhibition [1] -2.5% | growth inhibition [2] 0.82% | viability increase [3] -0.01% | viability [4] 104% | viability [5] 102% | inhibition [6] 0.245% | RAM network inhibition [7] 3.25%

Cc1ccc2c(c1)NCC(C(=O)NCc1ccccc1)O2 (stereo not given)
inactive: growth inhibition [1] -10.4% | growth inhibition [2] 2.51% | viability increase [3] 0.49% | viability [4] 103% | viability [5] 88.6% | inhibition [6] 1.46% | RAM network inhibition [7] 0.25%

COc1ccc(-n2ncc3c(N4CCN(c5cc(C)ccc5C)CC4)ncnc32)cc1
inactive: growth inhibition [1] -8.7% | growth inhibition [2] 4.27% | viability increase [3] -4.46% | viability [4] 61.3% | viability [5] 68% | inhibition [6] 2.01% | RAM network inhibition [7] 3.49%

CCN(Cc1ccccc1)S(=O)(=O)c1ccc(S(=O)(=O)N2CCN(CCC#N)CC2)cc1
inactive: growth inhibition [1] -8.36% | growth inhibition [2] -8.88% | viability increase [3] -4.88% | viability [4] 90.7% | viability [5] 83.9% | inhibition [6] 1% | RAM network inhibition [7] 5.6%

COc1cccc(CNC(=O)c2ccc(NC(=O)C3CCCO3)cc2)c1 (stereo not given)
inactive: growth inhibition [1] -23.1% | growth inhibition [2] -16.5% | viability increase [3] 0.53% | viability [4] 95.1% | viability [5] 97.2% | inhibition [6] 1.14% | RAM network inhibition [7] 7.03%

Cc1ccccc1Nc1ncnc2c1cnn2-c1ccccc1
inactive: growth inhibition [1] -4.67% | growth inhibition [2] -4.63% | viability increase [3] -3.78% | viability [4] 86% | viability [5] 84.3% | inhibition [6] -0.23% | RAM network inhibition [7] -0.01%

CCCn1c(NCc2ccc(N(C)C)cc2)nc2ccccc21
inactive: growth inhibition [1] -11.6% | growth inhibition [2] -8.42% | viability increase [3] -1.82% | viability [4] 70.8% | viability [5] 70.9% | inhibition [6] 0.405% | RAM network inhibition [7] 5.4%

Clc1ccc(CSc2nnc(-c3ccccn3)n2Cc2ccco2)c(Cl)c1
inactive: growth inhibition [1] -2.3% | growth inhibition [2] 11.9% | viability increase [3] -3.47% | viability [4] 70.2% | viability [5] 64.1% | inhibition [6] 1.68% | RAM network inhibition [7] 7.51%

COCCNS(=O)(=O)c1cccc2cccnc12
inactive: growth inhibition [1] -1.37% | growth inhibition [2] 12.8% | viability increase [3] -1.69% | viability [4] 97.8% | viability [5] 92.2% | inhibition [6] 2.52% | RAM network inhibition [7] 2.27%

CCN(CC)S(=O)(=O)c1ccc(C(=O)OCCN2C(=O)CCC2=O)cc1
inactive: growth inhibition [1] -4.98% | growth inhibition [2] 10.3% | viability increase [3] 0.48% | viability [4] 102% | viability [5] 101% | inhibition [6] 0.755% | RAM network inhibition [7] 4.16%

COc1ccccc1CC(=O)N1CCN(c2cccc(C(F)(F)F)c2)CC1
inactive: growth inhibition [1] -9.59% | growth inhibition [2] 5.32% | viability increase [3] 1.84% | viability [4] 39.9% | viability [5] 60.9% | inhibition [6] 1.1% | RAM network inhibition [7] 7.84%

Cc1ccc(C)c(N2CCN(C(=O)c3cc4ccccc4oc3=O)CC2)c1
inactive: growth inhibition [1] -11.6% | growth inhibition [2] -15.9% | viability increase [3] 1.72% | viability [4] 100% | viability [5] 95.5% | inhibition [6] 1.18% | RAM network inhibition [7] 3.38%
